Read-outs that look alike come from different tables or passages of the source.
Legend:
[1] = type: in vivo, human; settings: for AUC / Cmax / T1/2 / Tmax / Urine excretion, %dose: mean (range); for Urine excretion, %dose: urine 0-24 hr
Outline: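 Patients with refractory solid tumors took the capsule with water after overnight fasting. Plasma was drawn predose and at 0.5, 1, 2, 4, 6, 9, 12, 24, 32 and 48 h, then stored at −70°C. Drug was extracted into ethyl acetate and quantified by LC–ESI single-quadrupole MS (LLOQ 5 ng/ml). Parameters were noncompartmental per patient, with Cmax and Tmax as observed. Renal clearance = Ae,0–24/AUC0–24.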

[2] = system: patients with advanced refractory solid tumors; test: Toxicity assessment; type: in vivo, human
[3] = system: patients with refractory metastatic solid tumors; test: Response to therapy; type: in vivo, human
Outline: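 Patients with refractory metastatic solid tumors received oral test compound once daily (5–40 mg/day dose escalation), taken with water after overnight fasting. Dosing was initially continuous over 28-day cycles, then amended to 21 days on and 7 days off. Treatment continued until progression or toxicity. Measurable disease was assessed by RECIST, with radiographic studies at end of cycle 3 and every other cycle thereafter.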

[4] = cited from earlier work
[5] = Population pharmacokinetic analysis
[6] = 5 mg single oral dose, cycle 1 day 1, n=2
[7] = 10 mg single oral dose, cycle 1 day 1, n=6
[8] = 15 mg single oral dose, cycle 1 day 1, n=3
[9] = 20 mg single oral dose, cycle 1 day 1, n=9
[10] = 25 mg single oral dose, cycle 1 day 1, n=6
[11] = 30 mg single oral dose, cycle 1 day 1, n=8
[12] = 35 mg single oral dose, cycle 1 day 1, n=6
[13] = 40 mg single oral dose, cycle 1 day 1, n=3

(α -(3-aminophthalimido) glutarimide) [lenalidomide]
AUC [1, 6]: 302 (257, 346) ng·hr/ml | Cmax [1, 6]: 80 (66, 93) ng/ml | T1/2 [1, 6]: 2.7 (2.1, 3.3) hr | Tmax [1, 6]: 0.75 (0.5, 1) hr | AUC [1, 7]: 571 (256–1415) ng·hr/ml | Cmax [1, 7]: 107 (59–163) ng/ml | T1/2 [1, 7]: 3.1 (2.4–4.2) hr | Tmax [1, 7]: 1 (0.5– 4) hr | AUC [1, 8]: 1090 (712–1391) ng·hr/ml | Cmax [1, 8]: 195 (174–224) ng/ml | Tmax [1, 8]: 2 (1–4) hr | AUC [1, 9]: 1901 (239–4093) ng·hr/ml | Cmax [1, 9]: 343 (64–621) ng/ml | T1/2 [1, 9]: 3.1 (1.9–7.8) hr | Tmax [1, 9]: 1 (0.5–6.1) hr | AUC [1, 10]: 3820 (1081–11363) ng·hr/ml | Cmax [1, 10]: 451 (311–631) ng/ml | T1/2 [1, 10]: 5.3 (1.6–15.9) hr | Tmax [1, 10]: 1.5 (0.5–8.9) hr | AUC [1, 11]: 4040 (844–15445) ng·hr/ml | Cmax [1, 11]: 593 (69–1315) ng/ml | T1/2 [1, 11]: 4.0 (3.2–14.2) hr | Tmax [1, 11]: 1.5 (0.5–6) hr | Urine excretion, %dose ([1]; 30 mg single oral dose, n=3): 47.0 (36.3–62.0) %dose | AUC [1, 12]: 5309 (3172–7062) ng·hr/ml | Cmax [1, 12]: 782 (594–969) ng/ml | T1/2 [1, 12]: 6.7 (3.7–14.5) hr | Tmax [1, 12]: 1 (0.5–4) hr | Urine excretion, %dose ([1]; 35 mg single oral dose, n=4): 54.6 (48.3–63.1) %dose | AUC [1, 13]: 3926 (3281–4656) ng·hr/ml | Cmax [1, 13]: 842 (648–1002) ng/ml | T1/2 [1, 13]: 4.1 (1.8–6.2) hr | Tmax [1, 13]: 1 (0.75–2) hr | Urine excretion, %dose ([1]; 40 mg single oral dose, n=2): 44.9 (43.8, 46.0) %dose | CL/F_renal as share of the total clearance ([1]; 9 patients): about 50% | amount of unchanged lenalidomide excreted into urine for 24 hours ([1]; 30-40 mg dose groups): 45–55 % of dose | mean half-life (T1/2) ([1]; across all doses 5-40 mg, oral): 3.9 h | time of peak plasma concentration ([1]; after single oral administration): around 1 hour | patients with dose reductions ([2]; continuous doses, 4 out of 15 patients): 27% | Anemia, Grade 3, number of patients ([2]; continuous dosing (n=15)): 1 | Constipation, Grade 1, number of patients ([2]; continuous dosing (n=15)): 2 | Constipation, Grade 2, number of patients ([2]; continuous dosing (n=15)): 1 | Diarrhea, Grade 1, number of patients ([2]; continuous dosing (n=15)): 4 | Dizziness, Grade 1, number of patients ([2]; continuous dosing (n=15)): 3 | Dizziness, Grade 2, number of patients ([2]; continuous dosing (n=15)): 1 | Fatigue, Grade 1, number of patients ([2]; continuous dosing (n=15)): 4 | Fatigue, Grade 2, number of patients ([2]; continuous dosing (n=15)): 1 | Flatulence, Grade 1, number of patients ([2]; continuous dosing (n=15)): 3 | Hypotension, Grade 1, number of patients ([2]; continuous dosing (n=15)): 2 | Hypotension, Grade 3, number of patients ([2]; continuous dosing (n=15)): 1 | Nausea, Grade 1, number of patients ([2]; continuous dosing (n=15)): 4 | Neuropathic Sensory, Grade 1, number of patients ([2]; continuous dosing (n=15)): 4 | Neutropenia, Grade 1, number of patients ([2]; continuous dosing (n=15)): 1 | Neutropenia, Grade 2, number of patients ([2]; continuous dosing (n=15)): 3 | Neutropenia, Grade 3, number of patients ([2]; continuous dosing (n=15)): 2 | Pleural effusion, Grade 1, number of patients ([2]; continuous dosing (n=15)): 2 | Pruritus, Grade 1, number of patients ([2]; continuous dosing (n=15)): 5 | Pruritus, Grade 2, number of patients ([2]; continuous dosing (n=15)): 1 | Rash/desquamation, Grade 1, number of patients ([2]; continuous dosing (n=15)): 4 | SGPT, Grade 2, number of patients ([2]; continuous dosing (n=15)): 2 | Thrombosis, Grade 3, number of patients ([2]; continuous dosing (n=15)): 2 | Anemia, Grade 1, number of patients ([2]; intermittent dose (n=35)): 1 | Anemia, Grade 2, number of patients ([2]; intermittent dose (n=35)): 1 | Anemia, Grade 3, number of patients ([2]; intermittent dose (n=35)): 1 | Anorexia, Grade 1, number of patients ([2]; intermittent dose (n=35)): 3 | Anorexia, Grade 2, number of patients ([2]; intermittent dose (n=35)): 1 | Constipation, Grade 1, number of patients ([2]; intermittent dose (n=35)): 4 | Constipation, Grade 2, number of patients ([2]; intermittent dose (n=35)): 5 | Diarrhea, Grade 1, number of patients ([2]; intermittent dose (n=35)): 5 | Diarrhea, Grade 3, number of patients ([2]; intermittent dose (n=35)): 1 | Dizziness, Grade 1, number of patients ([2]; intermittent dose (n=35)): 8 | Dysgeusia, Grade 1, number of patients ([2]; intermittent dose (n=35)): 3 | Edema, Grade 1, number of patients ([2]; intermittent dose (n=35)): 4 | Fatigue, Grade 1, number of patients ([2]; intermittent dose (n=35)): 14 | Fever, Grade 1, number of patients ([2]; intermittent dose (n=35)): 4 | Hemolysis, Grade 2, number of patients ([2]; intermittent dose (n=35)): 1 | Hemolysis, Grade 4, number of patients ([2]; intermittent dose (n=35)): 1 | Infection, Grade 2, number of patients ([2]; intermittent dose (n=35)): 1 | Infection, Grade 3, number of patients ([2]; intermittent dose (n=35)): 2 | Insomnia, Grade 1, number of patients ([2]; intermittent dose (n=35)): 5 | Leukopenia, Grade 2, number of patients ([2]; intermittent dose (n=35)): 1 | Leukopenia, Grade 3, number of patients ([2]; intermittent dose (n=35)): 1 | Myalgia, Grade 1, number of patients ([2]; intermittent dose (n=35)): 5 | Myalgia, Grade 2, number of patients ([2]; intermittent dose (n=35)): 1 | Nausea, Grade 1, number of patients ([2]; intermittent dose (n=35)): 9 | Nausea, Grade 2, number of patients ([2]; intermittent dose (n=35)): 1 | Neutropenia, Grade 1, number of patients ([2]; intermittent dose (n=35)): 1 | Neutropenia, Grade 2, number of patients ([2]; intermittent dose (n=35)): 2 | Neutropenia, Grade 3, number of patients ([2]; intermittent dose (n=35)): 2 | Neutropenia, Grade 4, number of patients ([2]; intermittent dose (n=35)): 3 | Pleural effusion, Grade 1, number of patients ([2]; intermittent dose (n=35)): 2 | Pleural effusion, Grade 3, number of patients ([2]; intermittent dose (n=35)): 1 | Pruritus, Grade 1, number of patients ([2]; intermittent dose (n=35)): 4 | Pruritus, Grade 2, number of patients ([2]; intermittent dose (n=35)): 1 | Rash/desquamation, Grade 1, number of patients ([2]; intermittent dose (n=35)): 7 | Rash/desquamation, Grade 2, number of patients ([2]; intermittent dose (n=35)): 3 | Supraventricular arrythmia, Grade 4, number of patients ([2]; intermittent dose (n=35)): 1 | Thrombocytopenia, Grade 1, number of patients ([2]; intermittent dose (n=35)): 3 | Thrombocytopenia, Grade 3, number of patients ([2]; intermittent dose (n=35)): 2 | patients with dose reductions ([2]; intermittent doses, 7 out of 30 patients): 23% | dose up to which lenalidomide was well tolerated ([2]; intermittent dosing schedule, 21 days on, 7 days off): up to 35 mg/day | median time on-study of patients with stable disease ([3]; 12 patients, range 4 – 11): 5 months | complete or partial response ([3]; 44 evaluable patients): No complete or partial response was noted | patients with stable disease who had prostate cancer ([3]; of 12 patients with SD): 9 | unchanged lenalidomide excreted into urine, fraction of dose ([4]; healthy volunteers): two thirds | increase of lenalidomide exposure in mild RI over normal function ([4]; patients with multiple myeloma): 56% | interpatient variability on total lenalidomide clearance ([5]; before inclusion of CLCr in the model): 70.6% | BSV of Tlag, Population Mean (95% CI) ([5]; final PopPK model): 30.0 (2.2 – 47.9) CV% | BSV of V/F, Population Mean (95% CI) ([5]; final PopPK model): 33.0 (1.0 – 48.0) CV% | BSV of ka, Population Mean (95% CI) ([5]; final PopPK model): 146 (95 – 184) CV% | Residual error, Population Mean (95% CI) ([5]; final PopPK model): 34.0 (26.9 – 40.0) CV% | Tlag, Population Mean (95% CI) ([5]; final PopPK model): 0.37 (0.30 – 0.43) hr | V/F, Population Mean (95% CI) ([5]; final PopPK model): 57.8 (49.4 – 66.2) L | ka, Population Mean (95% CI) ([5]; final PopPK model): 4.60 (0.66 – 8.54) 1/hr | CL/F, Mild RI, Population Mean (95% CI) ([5]; final PopPK model, 50 ≤ CLCr ≤ 80 mL/min): 136 (97 – 175) ml/min | CL/F, Normal renal function, Population Mean (95% CI) ([5]; final PopPK model, CLCr > 80 mL/min): 243 (193 – 297) ml/min | BSV of Tlag, Bootstrap Median (95% CI) ([5]; non-parametric bootstrap): 29.1 (4.5 – 65.1) CV% | BSV of V/F, Bootstrap Median (95% CI) ([5]; non-parametric bootstrap): 31.5 (14.5 – 52.4) CV% | BSV of ka, Bootstrap Median (95% CI) ([5]; non-parametric bootstrap): 143 (92 – 197) CV% | Residual error, Bootstrap Median (95% CI) ([5]; non-parametric bootstrap): 33.8 (27.4 – 40.9) CV% | Tlag, Bootstrap Median (95% CI) ([5]; non-parametric bootstrap): 0.37 (0.25 – 0.43) hr | V/F, Bootstrap Median (95% CI) ([5]; non-parametric bootstrap): 57.8 (51.3 – 66.7) L | ka, Bootstrap Median (95% CI) ([5]; non-parametric bootstrap): 4.67 (2.52 – 9.19) 1/hr | CL/F, Mild RI, Bootstrap Median (95% CI) ([5]; non-parametric bootstrap, 50 ≤ CLCr ≤ 80 mL/min): 136 (103 – 178) ml/min | CL/F, Normal renal function, Bootstrap Median (95% CI) ([5]; non-parametric bootstrap, CLCr > 80 mL/min): 243 (202 – 297) ml/min | dose-normalized AUC ([5]; patients with normal renal function): 75 ng·h/ml per mg | dose-normalized AUC ([5]; renally impaired subjects (mild RI)): 167 ng·h/ml per mg

Source: publication PMC2808857 (Journal of clinical pharmacology, 2009)
